Laboratory results reported in ChEMBL document CHEMBL4513216, “Probing the Open Global Health Chemical Diversity Library for Multistage-Active Starting Points for Next-Generation Antimalarials” (ACS Infect Dis, 2020).

Assay: Toxicity liver stage against HepG2, at 10uM
Assay type: cell-based
Design: test concentration 10 uM, cell line HepG2-A16-CD81EGFP
Conditions: human, HepG2-A16-CD81EGFP cells; read-out: INHIBITION
Summary of the method: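 Uninfected HepG2-A16-CD81EGFP cells, 3 × 10^3 per well, 1536-well, plated on prespotted compound at 10 μM final, parasite-free screening media added to match infected plates; puromycin 10 μM positive, DMSO 0.5% negative; run in parallel with 48 h PbLuc assay at 37 °C, 5% CO2; viability by CellTiter-Glo luminescence, normalized to controls.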

SMILES | cytotoxicity at 10 µM
Cc1ncoc1C(=O)N1CCCC(C(=O)c2cccc(OC(C)C)c2)C1 (configuration not stated) | 8.84%
Fc1ccc2[nH]c([C@H]3CCN(C4CCOCC4)C3)nc2c1 | 1.9%
Cc1n[nH]c2c1C(c1ccc(O)cc1)SCC(=O)N2 (configuration not stated) | 10.6%
COc1ccc2c(c1)OC1(CCN(Cc3ccc(C)cc3)CC1)CC2=O | 7.6%
CC(=O)Nc1ccc(OCc2noc(C(=O)N3CCCC3)n2)cc1 | -12.3%
CC(C)CNC(=O)CNc1c(NCc2ccco2)c(=O)c1=O | -0.817%
Cc1cc(=O)n(CCNS(=O)(=O)c2ccccc2)cn1 | 3.33%
CN(C)CC1CSCCCN1S(=O)(=O)Cc1ccc(C(F)(F)F)cc1 (configuration not stated) | -5.36%
O=C(CC1CCCC1)N1CCN(c2ccc(-n3cncn3)nn2)CC1 | -11.9%
CC1c2ncc(COCC3CCOCC3)n2CCN1C(=O)c1ccoc1 (configuration not stated) | 7.01%
CC(C)N1CCN(C)C2(CCN(C(=O)c3ccnnc3)CC2)C1=O | 8.64%
O=C(COc1ccc2c(c1)OCO2)NCc1ccco1 | 3.22%
CCN(CC)CCNS(=O)(=O)c1cccc(CSC)c1 | -7.99%
Cc1nc(-c2ccnn2C)cc(C2CCCN(S(C)(=O)=O)C2)n1 (configuration not stated) | -0.66%
Cc1ncc(-c2ccccn2)c(CCNC(=O)C2CCCC2)n1 | 16.4%
Nc1ncc(CN2CCC(O)(c3ccccc3F)CC2)cn1 | 1%
Cc1cc2nccc(C3CCCN(C(=O)c4ccccc4F)C3)n2n1 (configuration not stated) | 13.6%
CCc1n[nH]c(C(=O)NCCn2nccc2C)c1C | -7.28%
CN(C)CCN(Cc1cccc(F)c1)C(=O)c1ccn(C)c(=O)c1 | -3.92%
CN1CCCC(CNC(=O)N(C)Cc2ccc(Cl)c(F)c2)C1 (configuration not stated) | 1.36%
O=C(CN1CCc2cncnc2C1)NC1CCCCNC1=O (configuration not stated) | 7.36%
O=C(CCC(F)(F)F)NCC1CCCS1 (configuration not stated) | -1.58%
Cc1cc(F)cc(S(=O)(=O)Nc2noc(C)n2)c1 | 3.11%

SMILES | cytotoxicity at 10 µM
O=C(Nc1cccnc1)N(Cc1ccccc1)C1CC1 | 7.78%
Cc1noc(CCNC(=O)C2CSCN2C(=O)C2CCCC2)n1 (configuration not stated) | -45%
CN1CCCC(CNC(=O)CN(C)S(=O)(=O)c2cccnc2)C1 (configuration not stated) | 9.45%
Cc1nc(CN2CCN(S(=O)(=O)N3CCOCC3)CC2)oc1C | 0.373%
O=C(NCC1(O)CCC1)NC(c1cc(F)ccc1F)C1CC1 (configuration not stated) | -4.81%
CN(CCCNC(=O)C1CCc2cn[nH]c2C1)c1ccc(F)cc1 (configuration not stated) | 14.2%
CCNc1cc2c(nn1)CCN(C(=O)C1COc3ccccc3O1)C2 (configuration not stated) | -6.34%
COC(C)Cc1nc(-c2cnn3c(C)cc(C)nc23)no1 (configuration not stated) | -8.11%
CN(CCCNC(=O)NCc1ccncc1)CC(F)(F)F | 1.85%
COCCC(=O)N(Cc1ccccn1)Cc1ccccc1C | 2.14%
CC(CS(C)(=O)=O)N(C(=O)CCc1ccc(Cl)s1)C1CC1 (configuration not stated) | 1.92%
Cc1nc(N2CCC(CC(=O)N3CCCC3)CC2)c2cnn(C)c2n1 | 0.866%
CS(=O)(=O)c1ccc(NC(=O)CSc2ccc3c(c2)CCC3)cc1 | 5.73%
COCc1nc2n(n1)CCCC2Nc1nc(C)ns1 (configuration not stated) | -3.32%
CCc1nc(NS(=O)(=O)c2cc(C)ccc2Br)no1 | 4.66%
O=C(CN1CCCC1Cn1cccn1)NC1CCN(C2CC2)CC1 (configuration not stated) | 5.77%
CC(C)CN1CCN(C(=O)c2cccnc2-n2cncn2)CC1 | 1.53%
Fc1cccc(C2CCCN2Cc2nnnn2C2CC2)c1 (configuration not stated) | 2.8%
CCOc1ccc(CNCc2ccc(C(=O)NC)cc2)cc1OCC | -7.06%
c1cc(-c2noc(CN3CCc4c(ncn4C4CC4)C3)n2)cs1 | 4.71%
Cc1noc(CS(=O)(=O)CC(=O)NC(C)c2ccccc2)n1 (configuration not stated) | 9.81%
CS(=O)(=O)CCCSCc1cc(F)cc(Br)c1 | 9.05%
CNS(=O)(=O)c1ccc(CNC(=O)N(CC(C)C)C(C)C)cc1 | 4.5%

SMILES | cytotoxicity at 10 µM
CC(C)NC(=O)CNC(C)c1c(F)cccc1Cl (configuration not stated) | 7.22%
CC(C(=O)N1CCCCCC1)N1CCN(c2nccs2)CC1 (configuration not stated) | 11.7%
CN(C(=O)CCN1CCCC1=O)c1cc(C#N)c2ccccc2n1 | 3.33%
CN(C)c1cc2c(nn1)CCN(C(=O)c1cc3ccccc3[nH]c1=O)C2 | 3.99%
Fc1cc(CNc2nncs2)ccc1Cl | -1.74%
CC(C)c1nc(C2CCCN2CCS(C)(=O)=O)no1 (configuration not stated) | 6.51%
CC(=O)N1CCCN(C(=O)NCCCN(C)S(C)(=O)=O)CC1 | -2.44%
OCc1ccc(N2CCN(c3ncccn3)CC2)c(F)c1 | -23.8%
CN1CCN(C(CNC(=O)CCn2cccn2)c2cccs2)CC1 (configuration not stated) | 24.4%
CN(C)C(=O)CN1CCO[C@H]2CN(Cc3ccoc3)C[C@H]21 | -108%
Cc1nnc([C@@]23CCO[C@@H]2CCN(Cc2ccc4c(c2)OCO4)C3)o1 | -102%
CN(C)C(=O)C1CCC2(CCN(C(=O)Nc3ccc(F)cc3)CC2)O1 (configuration not stated) | -111%
CCN1Cc2c(C(=O)NC(C)C)ncn2-c2ccccc2S1(=O)=O | -83.9%
Cc1nc(NCC2CC2)nc2c1COCC21CCN(C)C1 (configuration not stated) | -0.722%
Cc1noc(C)c1C1CCCN1CCC(=O)N1CCc2ccccc2C1 (configuration not stated) | 2.39%
O=C(c1ccnc(CC2COc3ccccc3C2)c1)N1CCCC1 (configuration not stated) | 1.7%
Cc1ccc(CN2CC[C@@H](NC(=O)c3cccnc3)[C@H](O)C2)o1 | 2.52%
O=C(CN1CCCCC1)NCc1cccnc1-n1cnc2ccccc21 | 0.522%
CCCc1cc(C(=O)NC(COC)c2ccnn2C)no1 (configuration not stated) | -6.14%
Cc1cccc(OC2CN(C(=O)C3CC(=O)N(C4CC4)C3)C2)c1 (configuration not stated) | -0.503%
CCC[C@H]1CN(Cc2nccn2C)C[C@@H]1NC(=O)C1(COC)CCC1 | -3.7%
CCc1nc2ccccc2n1C(CC)C(=O)N(C)Cc1noc(C)n1 (configuration not stated) | 2.23%
Cc1nc(CNCc2cccc(OC34CCCN(CC3)C4)c2)n[nH]1 (configuration not stated) | -3.69%

SMILES | cytotoxicity at 10 µM
Cc1sc2nc(CCN)nc(N3CCS(=O)(=O)CC3)c2c1C | -44.1%
CC(NC(=O)c1cccc(CCC(C)(C)O)c1)c1nnc(N)s1 (configuration not stated) | 1.16%
CN(C)C(C(=O)NC1(CO)CCCC1)c1ccc(F)cc1 (configuration not stated) | -48.2%
COc1cccc(CC(=O)N2CCC(Cc3nnc(SC)n3C)CC2)c1 | -40.2%
Nc1nc2c(c(N3CCC(CCn4cccn4)CC3)n1)CCNCC2 | -4.17%
CCn1c(-c2ccccc2)nn(CC(=O)NCCc2c[nH]cn2)c1=O | -2.99%
O=C(CCN1CCNCC1)N1CCC2(CC1)c1ccccc1CC2O (configuration not stated) | -9.43%
CCC(CO)(CO)NC(=O)C1CCC(=O)N(CCc2ccccc2)C1 (configuration not stated) | -2.78%
O=C1CC[C@H]2CN(Cc3cccc(F)c3)CC[C@H]2N1CCc1c[nH]cn1 | -1.04%
O=C(c1ccco1)N1CCC(n2cc(-c3ccsc3)nn2)CC1 | 1.41%
O=C(Nc1ccc(F)cc1)N1CCC2(CCC(=O)N(C3CC3)C2)CC1 | 5.54%
Cc1cc(C)nc(NC2CCCN(CCCc3ccccc3)C2)n1 (configuration not stated) | 2.49%
O=C(NCc1nc(-c2ncccn2)no1)c1ccc(C2CCCO2)s1 (configuration not stated) | 0.774%
CCc1nccn1-c1cncc(C2CCCN2Cc2ccc(F)cc2)n1 (configuration not stated) | -1.44%
CNC(=O)c1ccc(C(=O)N2CCCC2c2c(C)nn(C)c2C)cn1 (configuration not stated) | -12.8%
NC(=O)C1CN(C(=O)Nc2ccccc2OCC(F)(F)F)CCO1 (configuration not stated) | -7.75%
Cn1cnc(S(=O)(=O)NCCN2CCCCCC2)c1Cl | -17.2%
CC(C)c1nc(C2CCCN(C(=O)CCn3cncn3)C2)no1 (configuration not stated) | -21.1%
c1ccc(-c2nc(CN3CCCC3Cn3cncn3)co2)cc1 (configuration not stated) | -1.99%
Cc1cc(C)n(CC2CCCCN2CC(=O)NC2CCOCC2)n1 (configuration not stated) | -9.01%
CC(C)c1nc(CN2CCCC(Cn3cncn3)C2)cs1 (configuration not stated) | -12.9%
Cc1cc(NC(=O)NCc2cccnc2OC(C)C)no1 | -11.5%
CCN(Cc1cccc2c1OCO2)C(=O)NCCOC | 1.45%

SMILES | cytotoxicity at 10 µM
O=S(=O)(CCCNC1CCc2ncnn2C1)c1ccccc1 (configuration not stated) | 2.53%
CCc1n[nH]c(C2CN(C(=O)c3ccnc(C4CC4)n3)CCO2)n1 (configuration not stated) | 2.4%
CCn1cc(CN2CCCN(C(=O)c3ccc(C)o3)CC2)cn1 | -13.9%
CCc1nnc2n1CCN(C(=O)COCCc1ccccc1)C2 | -8.28%
CCc1nc(CN(C)C2CCN(CCc3ccccn3)C2)no1 (configuration not stated) | -0.168%
CC(Cc1c(F)cccc1F)NC(=O)Nc1cnn(CC(N)=O)c1 (configuration not stated) | -2.96%
O=C([C@H]1COC[C@H]2CN(C3CCCCC3)C[C@H]21)N1CCOCC1 | -110%
Cc1occc1C(=O)N1CCC2(CC1)CC(OCc1ccccn1)CO2 (configuration not stated) | -71.7%
Cc1cccc(CN2CCC[C@@H]3CN(C(=O)c4ccco4)C[C@@H]32)n1 | -3.49%
Cc1ccc(N2CCC3(CC2)CC(OCC(C)C)C3)nn1 | -121%
CCOC1COC2(CCN(CC3CCOCC3)CC2)C1 (configuration not stated) | -97.6%
CS(=O)(=O)CC(=O)N1C[C@H]2CCC[C@@]2(COCc2ccncc2)C1 | -101%
Cc1nc(CN2CCC3(CC2)C(=O)N(C)CCN3C)cs1 | 4.37%
CC(C)Cc1nc(-c2ccnc(N3CCNCC3)n2)no1 | 2.04%
Cc1nc(CN2CCO[C@@H]3CC(COc4ccccn4)C[C@H]32)cs1 (some centres not stated) | 8.57%
COc1ccc(OCc2sc(C3(O)CCCNCC3)nc2C)cc1 (configuration not stated) | -3.66%
COCCN1CCCn2c(nc(CNC(=O)COC)cc2=O)C1 | -106%
COc1nn(C)c2c1CCCN(C(=O)c1cccc(C)n1)C2 | -97.3%
CCOC1CC2(CCN(C(=O)Cc3ccccn3)CC2)C1 | -90.9%
O=C(Cc1ccsc1)N1Cc2nc(CN3CCCCC3)oc2C1 | 7.19%
